{"source": "paper PMC10600558", "about": "(Molecular Imaging and Radionuclide Therapy, 2023)", "key": {"[1]": {"system": "neuroendocrine tumors (NETs)", "details": "NETTER-1 trial; cited from earlier work"}, "NET": {"system": "NET", "details": "recent study of the same group; cited from earlier work"}, "[2]": {"assay": "Toxicity and side effects according to CTCAE v5.0", "type": "in vivo, patients", "how_it_was_run": "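Patients were treated as inpatients with amino-acid renal protection and ondansetron premedication. Vital signs were recorded every 60 min for 5 h, and complaints were tracked for 24 h. Adverse events were graded by CTCAE v5.0 three months after each cycle. Haematological, renal and liver values before versus after the last cycle were compared by Wilcoxon rank sum test and reported as mean ± standard deviation, with p<0.05 taken as significant.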"}, "[3]": {"assay": "In vitro stability of [^225Ac]Ac-DOTATATE in saline", "type": "physicochemical", "details": "37 °C, up to 5 h, n=3, slight decrease in stability after 5 h"}, "[4]": {"assay": "In vivo stability in patients' blood and urine samples", "details": "RP-HPLC", "how_it_was_run": "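Samples came from the first 3 patients: blood at 0-10 min and urine up to 3 h post-injection. Blood was precipitated with acetonitrile (1:1) and centrifuged for 5 min at 14,680 rpm, and the supernatant was diluted 1:1 with water. Urine was diluted with water, filtered and analysed immediately. Both went to RP-HPLC, and fractions were gamma-counted (440 keV, [213Bi]) at least 20 h later and plotted by tube number.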"}, "[5]": {"assay": "[^68Ga]Ga-DOTATATE uptake of parotid glands", "type": "in vivo, patients", "details": "[^68Ga]Ga-DOTATATE PET/CT", "how_it_was_run": "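Parotid SUVmax was read on [68Ga]Ga-DOTATATE PET/CT at baseline and after cycles of treatment. Pre/post values were compared by Wilcoxon rank sum test and reported as mean ± standard deviation, with p<0.05 taken as significant.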"}, "[6]": {"system": "metastatic neuroendocrine tumors (NETs)", "assay": "Response evaluation by [^68Ga]Ga-DOTATATE PET/CT and RECIST 1.1", "type": "in vivo, patients", "details": "[^68Ga]Ga-DOTATATE PET/CT three months after treatment, n=9 evaluated", "how_it_was_run": "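Treatment was 100-120 kBq/kg given intravenously over 5 min. Response was read on [68Ga]Ga-DOTATATE PET/contrast-enhanced CT within 4 weeks before and 12-16 weeks after treatment, repeated 12-18 weeks after each cycle until progression or death, and scored by RECIST 1.1 on the ceCT. PFS ran from the first administration and was estimated by Kaplan-Meier. Response comparisons used chi-square, with p<0.05 taken as significant.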"}, "[7]": {"assay": "Excretion from the kidneys after injection", "type": "in vivo", "details": "24 h after injection, 9 patients, mean ± SD, relative to injected activity", "how_it_was_run": "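Patients received 100-120 kBq/kg of the test radioligand as a slow intravenous injection over 5 min, with arginine/lysine kidney protection. The amount excreted in urine was quantified against standard samples prepared at the time of injection. The excretion rate was expressed relative to injected activity and reported as mean ± standard deviation.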"}, "[8]": {"details": "CTCAE v5.0, 8 patients analysed, n=1 (grade 2, after 3 cycles)"}}, "data": [{"substance": "[^177Lu]Lu-DOTATATE", "values": [{"measurement": "estimated median progression-free survival (PFS)", "setting": "[1]", "value": 40, "unit": "months"}]}, {"substance": "[^225Ac]Ac-DOTATATE", "values": [{"measurement": "disease control rate", "setting": "NET", "value": 79.8, "unit": "%"}, {"measurement": "hematotoxicity rate", "setting": "[2]; [8]", "value": 12.5, "unit": "%"}, {"measurement": "nephrotoxicity rate", "setting": "[2]; [8]", "value": 12.5, "unit": "%"}, {"measurement": "grade 3-4 toxicities", "setting": "[2]; CTCAE v5.0, mean activity 8.2±0.6 MBq per cycle, 1-3 cycles", "value": "No grade 3-4 toxicities"}, {"measurement": "lymphocyte count", "setting": "[2]; all patients, p<0.05", "value": "transient decrease"}, {"measurement": "acute side effects during the injection", "setting": "[2]; nausea or vomiting, slow injection over 5 min, 100-120 kBq/kg", "value": "did not observe any acute side effects"}, {"measurement": "xerostomia", "setting": "[2]; patient complaints", "value": "did not complain of xerostomia"}, {"measurement": "RP-HPLC profile of saline incubation samples", "setting": "[3]", "value": "single radioactivity peak"}, {"measurement": "time stable in vivo (urine and blood samples)", "setting": "[4]; first 3 patients, blood 0-10 min, urine up to 3 h after injection", "value": "≥ 3", "unit": "h"}, {"measurement": "time remained stable in urine", "setting": "[4]; patient urine samples up to 3 h after injection", "value": "up to 3 h"}, {"measurement": "mean parotid SUVmax after two cycles", "setting": "[5]; n=6, baseline 2.98±0.96, p=0.73", "value": "2.48±0.59"}, {"measurement": "mean parotid SUVmax after the first cycle", "setting": "[5]; n=9, baseline 2.98±0.96, p=0.93", "value": "2.07±0.93"}, {"measurement": "progressive disease", "setting": "[6]; n=1", "value": 11, "unit": "%"}, {"measurement": "partial response (PR)", "setting": "[6]; n=4", "value": 44.4, "unit": "%"}, {"measurement": "mean excretion rate from the kidneys", "setting": "[7]", "value": "56±9.7", "unit": "%"}]}]}
